Published values of several laboratories.
Lines come from different studies, so protocols differ.
Target: Phosphorylase b kinase gamma catalytic chain, skeletal muscle/heart isoform (PHKG1, Homo sapiens, UniProt Q16816)

| Structure (SMILES) | assay | conditions | remaining binding [%] |
| --- | --- | --- | --- |
| O=C(NCCCN1CCOCC1)c1ccc(Nc2nccc(-c3cc4ccccc4s3)n2)cc1 | binding, competition with immobilised ligand | 1 µM | 49 |
| CCC(=N\O)/C(C)=C/c1ccc(F)cc1 | cell-free assay, competition with immobilised ligand | 1 µM | 100 |
| O=C(c1ccc(Nc2ncc(Cl)c(-c3ccc(Cl)s3)n2)cc1)N1CCC(N2CCCC2)CC1 | binding, competition with immobilised ligand | 1 µM | 85 |
| C[C@H]1CCN(c2nccc(-c3cnn4ncccc34)n2)C1 | binding | 1 µM | 100 |
| COc1ccc2cc(OCC3(C(=O)O)CN(C(=O)c4ccc(F)cc4)C3)ccc2c1 | cell-free assay, competition with immobilised ligand | 1 µM | 100 |
| N[C@H]1CCN(c2nccc(-c3cnn4ncccc34)n2)C1 | binding | 1 µM | 84 |
| CC1=C(C#N)C(c2ccc3c(c2)c(NC(=O)c2ccccc2C)nn3C)C(C#N)=C(C)N1 | cell-free assay, competition with immobilised ligand | 1 µM | 91 |
| O=C(NCC1CCOCC1)c1n[nH]cc1NC(=O)c1c(F)cccc1F | binding, competition with immobilised ligand | 1 µM | 100 |
| CCCOc1ccc([C@@H]2[C@@H](C(=O)O)[C@H](c3ccc4c(c3)OCO4)CN2CC(=O)Nc2c(CC)cccc2CC)cc1 | cell-free assay, competition with immobilised ligand | 1 µM | 97 |
| FC(F)(F)Oc1cccc(-c2cnc3ccc(-c4ccncc4)nn23)c1 | cell-free assay, competition with immobilised ligand | 5 µM | 43 |
| CN(C)c1ncc(F)c(-c2cnn3ncccc23)n1 | binding | 1 µM | 100 |
| COc1cnc(Nc2cccc(S(N)(=O)=O)c2)nc1N1CCN(c2ccccc2)C(=O)C1 | binding, competition with immobilised ligand | 1 µM | 100 |
| CC(=O)C1=C(C)N(c2cccc(C(F)(F)F)c2)C(=O)N[C@@H]1c1ccc(C#N)nc1 | cell-free assay, competition with immobilised ligand | 1 µM | 100 |
| CN(c1nccc(-c2cnn3ncccc23)n1)C1CC1 | binding | 1 µM | 100 |
| CO[C@H]1CC[C@H](CNc2ccc(S(=O)(=O)NC(=O)c3ccc(N4CCN(CC5=C(c6ccc(Cl)cc6)CC(C)(C)CC5)CC4)cc3Oc3cnc4[nH]ccc4c3)cc2[N+](=O)[O-])CC1 | cell-free assay, competition with immobilised ligand | 1 µM | 100 |
| c1cnn2ncc(-c3ccnc(N4CCC45COC5)n3)c2c1 | binding | 1 µM | 85 |
| O=C(O)[C@H]1[C@H](Cn2nnc3ccccc3c2=O)CC[C@@H]1C(=O)c1ccc(OCCC2CCOCC2)cc1 | cell-free assay, competition with immobilised ligand | 1 µM | 74 |
| COc1ccnn2ncc(-c3ccnc(N(C)C)n3)c12 | binding | 1 µM | 100 |
| COc1ncc2cc3ccccc3nc2c1C#N | cell-free assay, competition with immobilised ligand | 5 µM | 83 |
| O=C(c1ccc(Nc2nccc(-c3cc4ccccc4s3)n2)cc1)N1CCC(N2CCCC2)CC1 | binding, competition with immobilised ligand | 1 µM | 96 |
| CN(C)c1nccc(-c2cnn3ncccc23)n1 | binding | 1 µM | 100 |
| Nc1ncc2c(n1)-c1c([nH]c3ccc(C#CC4CC4)cc13)CCCC2 | binding, competition with immobilised ligand | 1 µM | 93 |
